Data from ChEMBL document CHEMBL4251674, “Bioactivity-Based Molecular Networking for the Discovery of Drug Leads in Natural Product Bioassay-Guided Fractionation” (J Nat Prod, 2018).
pEC50: −log10 of the molar value. Active and inactive are the calls of the source. The calls are words filed in the database; no cut-off is given here.

Legend:
[1] = system: Chikungunya virus; test: Antiviral activity against Chikungunya virus 899 infected in African green monkey Vero cells assessed as inhibition of virus-induced cytopathic effect after 6 to 7 days by MTS assay; format: functional, organism-based; conditions: for pEC50: Chikungunya virus, 899, Vero
Method in brief: (§1)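 Cell-based CHIKV replication assay in Vero cells. EC50 is the concentration that reduces CHIKV replication by 50%. CC50 is the concentration that reduces natural growth of the host cells by 50%. […]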

[2] = Selectivity index, ratio of CC50 for African green monkey Vero cells to EC50 for Chikungunya virus 899 infected in African green monkey Vero cells; format: toxicity; conditions: read-out: Selectivity Index; method in brief: as §1

Which inhibition [1] does the source give for `C=C1[C@H](OC(=O)c2ccccc2)[C@@H](OC(C)=O)[C@@H](OC(C)=O)C(C)(C)/C=C/[C@H](C)C(=O)[C@@]2(O)C[C@@](C)(OC(C)=O)[C@H](O)[C@@H]2[C@H]1OCC(C)C` here?
Its inhibition is “inactive”.

With `C=C1[C@H](OCC(C)C)[C@@H](OC(C)=O)[C@@H](OC(C)=O)C(C)(C)/C=C/[C@H](C)C(=O)[C@@]2(O)C[C@@](C)(OC(C)=O)[C@H](OC(=O)c3ccccc3)[C@@H]2[C@H]1OCC(C)C` as the compound, how does the inhibition [1] read?
The inhibition was “inactive”.

For `C=C1[C@H](OC(=O)c2ccccc2)[C@@H](OC(C)=O)[C@@H](OC(=O)c2cccnc2)C(C)(C)/C=C/[C@H](C)C(=O)[C@@]2(O)C[C@@](C)(OC(=O)c3cccnc3)[C@H](OC(C)=O)[C@@H]2[C@H]1OC(C)=O`, which inhibition [1] is on record?
Its inhibition is “inactive”.

With `CC/C=C\C/C=C/C=C\C(=O)O[C@@H]1[C@@H](C)[C@]2(O)[C@@H]3C=C(C)C(=O)[C@H]3CC(CO)=C[C@H]2[C@@H]2C(C)(C)[C@]12OC(=O)C(C)C` as the compound, how does the pEC50 [1] read?
Its pEC50 is 4.90.

And the selectivity ratio [2]?
The selectivity ratio was 4.

With `C=C1[C@H](OC(=O)c2ccccc2)[C@@H](OC(C)=O)[C@@H](OC(C)=O)C(C)(C)/C=C/[C@H](C)C(=O)[C@@]2(O)C[C@@](C)(O)[C@H](OC(C)=O)[C@@H]2[C@H]1OCC(C)C` as the compound, how does the inhibition [1] read?
Its inhibition is “inactive”.

Which inhibition [1] does the source give for `C=C1[C@H](OC(=O)c2ccccc2)[C@@H](OC(C)=O)[C@@H](OC(C)=O)C(C)(C)/C=C/[C@H](C)C(=O)[C@@]2(O)C[C@@](C)(OC(C)=O)[C@H](O)[C@@H]2[C@H]1OC(=O)c1ccccc1` here?
Its inhibition is “inactive”.

Which results are given for `CCCCC/C=C/C=C\C(=O)O[C@@H]1[C@@H](C)[C@]2(O)[C@@H]3C=C(C)C(=O)[C@H]3CC(CO)=C[C@H]2[C@@H]2C(C)(C)[C@]12OC(=O)C(C)C`?
pEC50 [1]: 6.05; selectivity ratio [2]: 6

For `C=C1[C@H](OC(=O)c2ccccc2)[C@@H](O)[C@@H](OC(C)=O)C(C)(C)/C=C/[C@H](C)C(=O)[C@@]2(O)C[C@@](C)(OC(C)=O)[C@H](O)[C@@H]2[C@H]1OC(=O)c1ccccc1`, which inhibition [1] is on record?
The inhibition was “inactive”.

Which inhibition [1] does the source give for `CC(=O)O[C@H]1[C@@H](OC(C)=O)C(C)(C)/C=C/[C@@](C)(O)C(=O)[C@@]2(O)C[C@@](C)(OC(C)=O)[C@H](OC(C)=O)[C@@H]2[C@H]2OC(=O)CC[C@@]2(OC(C)=O)[C@@H]1OCC(C)C` here?
The inhibition was “inactive”.

Which inhibition [1] does the source give for `C=C1[C@H](OCC(C)C)[C@@H](OC(C)=O)[C@@H](OC(C)=O)C(C)(C)/C=C/[C@H](C)C(=O)[C@@]2(O)C[C@@](C)(OC(C)=O)[C@H](OC(=O)COC(=O)c3ccccc3)[C@@H]2[C@H]1OC(C)=O` here?
The inhibition was “inactive”.

Which inhibition [1] does the source give for `C=C1[C@H](OC(=O)c2ccccc2)[C@@H](OC(C)=O)[C@@H](OC(C)=O)C(C)(C)/C=C/[C@H](C)C(=O)[C@@]2(O)C[C@H](C)[C@H](OC(C)=O)[C@@H]2[C@H]1OCC(C)C` here?
Its inhibition is “inactive”.

What does the source list for `CCC/C=C/C=C\C(=O)O[C@@H]1[C@@H](C)[C@]2(O)[C@@H]3C=C(C)C(=O)[C@H]3CC(CO)=C[C@H]2[C@@H]2C(C)(C)[C@]12OC(=O)C(C)C`?
pEC50 [1]: 6.22; selectivity ratio [2]: 41

For `C=C1[C@H](OC(=O)c2ccccc2)[C@@H](OC(C)=O)[C@@H](OC(C)=O)C(C)(C)/C=C/[C@H](C)C(=O)[C@@]2(O)C[C@@](C)(OC(C)=O)[C@H](OCC(C)C)[C@@H]2[C@H]1OCC(C)C`, which inhibition [1] is on record?
The inhibition was “inactive”.

Which results are given for `CCC/C=C/C=C/C=C\C(=O)O[C@@H]1[C@@H](C)[C@]2(O)[C@@H]3C=C(C)C(=O)[C@H]3CC(CO)=C[C@H]2[C@@H]2C(C)(C)[C@]12OC(=O)C(C)C`?
pEC50 [1]: 6.40; selectivity ratio [2]: 34

For `C=C1[C@H](O)[C@H]2[C@@H](OC(=O)c3ccccc3)[C@](C)(O)C[C@]2(O)C(=O)[C@@H](C)/C=C/C(C)(C)[C@H](OC(C)=O)[C@H](OC(C)=O)[C@H]1OC(=O)c1ccccc1`, which inhibition [1] is on record?
Its inhibition is “inactive”.

For `CC(=O)O[C@H]1[C@@H](OC(C)=O)C(C)(C)/C=C/[C@@](C)(O)C(=O)[C@@]2(OC(C)=O)C[C@@](C)(OC(C)=O)[C@H](OC(C)=O)[C@@H]2[C@H]2OC(=O)CC[C@@]2(OC(C)=O)[C@@H]1OCC(C)C`, which inhibition [1] is on record?
The inhibition was “inactive”.

Which inhibition [1] does the source give for `C=C1[C@H](OC(=O)c2ccccc2)[C@@H](OC(C)=O)[C@@H](OC(C)=O)C(C)(C)/C=C/[C@H](C)C(=O)[C@@]2(O)C[C@@](C)(OC(C)=O)[C@H](OC(C)=O)[C@@H]2[C@H]1OCC(C)C` here?
Its inhibition is “inactive”.

With `CC(=O)O[C@H]1[C@@H](OC(C)=O)C(C)(C)/C=C/[C@@](C)(O)C(=O)[C@@]2(O)C[C@@](C)(OC(C)=O)[C@H](OC(C)=O)[C@@H]2[C@H]2OC(=O)CC[C@@]2(OCC(C)C)[C@@H]1OCC(C)C` as the compound, how does the inhibition [1] read?
Its inhibition is “inactive”.

With `CC(=O)O[C@H]1[C@@H](OC(C)=O)C(C)(C)/C=C/[C@H](C)C(=O)[C@@]2(OC(C)=O)C[C@@](C)(OC(C)=O)[C@H](O)[C@@H]2[C@H]2OC(=O)CC[C@@]2(OC(C)=O)[C@@H]1OCC(C)C` as the compound, how does the inhibition [1] read?
Its inhibition is “inactive”.

Which inhibition [1] does the source give for `C=C1[C@H](OC(=O)c2ccccc2)[C@@H](OC(C)=O)[C@@H](OC(=O)c2cccnc2)C(C)(C)/C=C/[C@H](C)C(=O)[C@@]2(O)C[C@@](C)(OC(=O)c3cccnc3)[C@H](OC(C)=O)[C@@H]2[C@H]1OCC(C)C` here?
The inhibition was “inactive”.

For `C=C1[C@H](OC(=O)c2ccccc2)[C@@H](OC(C)=O)[C@@H](OC(=O)c2cccnc2)C(C)(C)/C=C/[C@H](C)C(=O)[C@@]2(OC(C)=O)C[C@@](C)(OC(=O)c3cccnc3)[C@H](OC(C)=O)[C@@H]2[C@H]1OC(C)=O`, which inhibition [1] is on record?
Its inhibition is “inactive”.

Which inhibition [1] does the source give for `C=C1[C@H](OCC(C)C)[C@@H](OC(C)=O)[C@@H](OC(=O)c2cccnc2)C(C)(C)/C=C/[C@H](C)C(=O)[C@@]2(OC(C)=O)C[C@@](C)(OC(=O)c3cccnc3)[C@H](OC(C)=O)[C@@H]2[C@H]1OC(C)=O` here?
Its inhibition is “inactive”.
